Data published in ChEMBL document CHEMBL5032502, “Syntheses, Biological Evaluations, and Mechanistic Studies of Benzo[c][1,2,5]oxadiazole Derivatives as Potent PD-L1 Inhibitors with In Vivo Antitumor Activity” (J Med Chem, 2021).
Active and inactive are the calls of the source. No cut-off for these calls is given here.

Legend:
MC-38 [1] = experiment: Antitumor activity against mouse MC38 cells xenografted in C57BL/6 mouse assessed as reduction in mMDSC cells at 25 mg/kg, po by flow cytometry analysis; assay type: functional, organism-based
Procedure, shortened: (§1)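 Tumours taken from PD-L1-humanized mice carrying MC38-hPD-L1 tumours and dosed orally at 5 or 25 mg/kg daily. Tissue digested to single cells, red cells lysed with ACK buffer, Fc blocked. Surface stain 60 min for CD45, CD3, CD4, CD8, CD335, CD11b, Ly6G, Ly6C and F4/80, with a viability dye. Intracellular FOXP3 stain after permeabilization. Mean ± SEM, n = 7−8, one-way ANOVA.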

[2] = AUC (0 to t) in C57BL/6 mouse at 2 mg/kg, iv measured upto 24 hrs by LC-MS analysis; assay type: ADME, organism-based; design: route intravenous, dose 2 mg/kg, time <=24; conditions: in vivo
Procedure, shortened: (§2)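 Male animals fasted 12 h before dosing. Plasma levels measured by LC-MS, with the prodrug quantified as the parent acid. Mean ± SEM, n = 3.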

[3] = Oral bioavailability in Sprague-Dawley rat at 45 mg/kg measured upto 24 hrs by LC-MS analysis; assay type: ADME, organism-based; conditions: in vivo
Procedure, shortened: (§3)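 Male Sprague-Dawley rats or C57BL/6 mice fasted 12 h before dosing, given oral (po) or intravenous (iv) doses. Plasma levels measured by LC-MS. Parameters reported as mean ± SEM, n = 3.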

[4] = Tmax in C57BL/6 mouse at 2 mg/kg, iv measured upto 24 hrs by LC-MS analysis; assay type: ADME, organism-based; conditions: in vivo; procedure, shortened: as §3
[5] = Subacute toxicity in C57BL/6 mouse assessed as organ weight change po observed for 30 days; conditions: in vivo, 720 h
MC-38 [6] = experiment: Antitumor activity against mouse MC38 cells xenografted in C57BL/6 mouse assessed as increase in NK cells at 25 mg/kg, po by flow cytometry analysis; assay type: functional, organism-based; procedure, shortened: as §1
MC-38 [7] = experiment: Antitumor activity against mouse MC38 cells implanted in C57BL/6 mouse assessed as tumor growth inhibition at 300 mg/kg, po measured after 18 days; assay type: functional; conditions: MC-38, po, 432 h, time 18 day, read-out: TGI
Procedure, shortened: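 Female C57BL/6J mice, 8 weeks old, injected dorsally with 1 × 10⁶ MC38 cells in PBS. At 50 mm³, randomized to CMC-Na vehicle, 50, 150 or 300 mg/kg by daily oral gavage. Tumours measured every two days, volume = 0.5 × L × W². Sacrifice after 18 days of treatment. TGI = (1 − Vt/Vv) × 100. n = 8−10.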

B16-F10 [8] = experiment: Antitumor activity against mouse B16-F10 cells implanted in C57BL/6 mouse assessed as tumor growth inhibition at 45 mg/kg, po measured after 18 days; assay type: functional; conditions: 432 h, time 18 day, read-out: TGI
Procedure, shortened: (§4)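 Female C57BL/6J mice, 8 weeks old, injected dorsally with 1 × 10⁶ B16-F10 cells in PBS. Daily oral gavage started the same day (day 1), in 0.5% CMC-Na vehicle. Tumour size and body weight recorded daily, volume = 0.5 × L × W². Sacrifice on day 18, tumours excised and weighed. TGI = (1 − Vt/Vv) × 100.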

[9] = AUC (0 to t) in C57BL/6 mouse at 10 mg/kg, po measured upto 24 hrs by LC-MS analysis; assay type: ADME, organism-based; design: route oral, dose 10 mg/kg, time <=24; conditions: in vivo; procedure, shortened: as §2
[10] = Cmax in C57BL/6 mouse at 2 mg/kg, iv measured upto 24 hrs by LC-MS analysis; assay type: ADME, organism-based; design: route intravenous, dose 2 mg/kg, time <=24; conditions: in vivo; procedure, shortened: as §2
MC-38 [11] = experiment: Antitumor activity against mouse MC38 cells xenografted in C57BL/6 mouse assessed as reduction in macrophages at 25 mg/kg, po by flow cytometry analysis; assay type: functional, organism-based; procedure, shortened: as §1
[12] = Cmax in C57BL/6 mouse at 10 mg/kg, po measured upto 24 hrs by LC-MS analysis; assay type: ADME, organism-based; design: route oral, dose 10 mg/kg, time <=24; conditions: in vivo; procedure, shortened: as §2
MC-38 [13] = experiment: Antitumor activity against PD-L1 humanized mouse MC38 cells implanted in PD-L1 humanized C57BL/6 mouse assessed as tumor growth inhibition at 5 mg/kg, po measured after 27 days; assay type: functional; conditions: MC-38, po, 648 h, time 27 day, read-out: TGI
Procedure, shortened: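 Female PD-L1-humanized C57BL/6 mice, 6 weeks old, injected in the right flank with 1 × 10⁶ MC38-hPD-L1(Tg)-mPDL1(KO) cells in PBS. At 50 mm³ tumours, animals randomized to 0.5% CMC-Na vehicle or drug by daily oral gavage. Tumours measured twice weekly, volume = 0.5 × L × W². Sacrifice on day 27. TGI = (1 − Vt/Vv) × 100. n = 8.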

[14] = AUC (0 to t) in Sprague-Dawley rat at 9 mg/kg, iv measured upto 24 hrs by LC-MS analysis; assay type: ADME, organism-based; design: route intravenous, dose 9 mg/kg, time <=24; conditions: in vivo; procedure, shortened: as §2
MC-38 [15] = experiment: Antitumor activity against mouse MC38 cells implanted in C57BL/6 mouse assessed as tumor growth inhibition at 300 mg/kg, po measured after 14 days; assay type: functional; conditions: MC-38, po, 336 h, time 14 day, read-out: TGI
[16] = Half life in C57BL/6 mouse at 10 mg/kg, po measured upto 24 hrs by LC-MS analysis; assay type: ADME, organism-based; conditions: in vivo; procedure, shortened: as §2
[17] = Tmax in Sprague-Dawley rat at 9 mg/kg, iv measured upto 24 hrs by LC-MS analysis; assay type: ADME, organism-based; conditions: in vivo; procedure, shortened: as §3
B16-F10 [18] = experiment: Antitumor activity against mouse B16-F10 cells implanted in C57BL/6 mouse assessed as tumor weight at 45 mg/kg, po measured after 18 days (reference value: 1.76 gm); assay type: functional; conditions: time 18 day; procedure, shortened: as §4
[19] = Acute toxicity in C57BL/6 mouse assessed as body weight loss at 2000 mg/kg, po observed for 30 days; assay type: organism-based; conditions: in vivo, 720 h, time 30 day
Procedure, shortened: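 Healthy C57BL/6 mice got a single oral 2000 mg/kg dose. Mortality and body weight were then recorded over a 30-day observation period.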

[20] = Toxicity in C57BL/6 mouse assessed as effect on AST level at 2000 mg/kg, po observed for 30 days; assay type: organism-based; conditions: in vivo, 720 h, time 30 day
B16-F10 [21] = experiment: Antitumor activity against mouse B16-F10 cells implanted in C57BL/6 mouse assessed as tumor growth inhibition at 15 mg/kg, po measured after 18 days; assay type: functional; conditions: 432 h, time 18 day, read-out: TGI; procedure, shortened: as §4
[22] = Tmax in C57BL/6 mouse at 10 mg/kg, po measured upto 24 hrs by LC-MS analysis; assay type: ADME, organism-based; conditions: in vivo; procedure, shortened: as §3
[23] = Oral bioavailability in C57BL/6 mouse at 10 mg/kg measured upto 24 hrs by LC-MS analysis; assay type: ADME, organism-based; conditions: in vivo; procedure, shortened: as §3
[24] = Half life in Sprague-Dawley rat at 45 mg/kg, po measured upto 24 hrs by LC-MS analysis; assay type: ADME, organism-based; conditions: in vivo; procedure, shortened: as §2
MC-38 [25] = experiment: Antitumor activity against PD-L1 humanized mouse MC38 cells implanted in PD-L1 humanized C57BL/6 mouse assessed as tumor growth inhibition at 50 mg/kg, po measured after 30 days; assay type: functional; conditions: MC-38, po, 720 h, time 30 day, read-out: TGI
Procedure, shortened: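 PD-L1-humanized C57BL/6 mice given 1 × 10⁶ MC38-hPD-L1(Tg)-mPDL1(KO) cells in the right flank. Once tumours reached 50 mm³, randomized into three groups: CMC-Na vehicle, 25 or 50 mg/kg by daily oral gavage for 30 days. TGI from mean tumour volume of treated versus vehicle groups. n = 6.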

MC-38 [26] = experiment: Antitumor activity against mouse MC38 cells implanted in C57BL/6 mouse assessed as tumor growth inhibition at 150 mg/kg, po measured after 14 days; assay type: functional; conditions: MC-38, po, 336 h, time 14 day, read-out: TGI

CCOC(=O)[C@@H](CO)NCc1cc(Cl)c(OCc2cccc(-c3ccccc3)c2Br)cc1OCc1ccc2nonc2c1.Cl
Activity (MC-38 [1]): Active
AUC(0-t) at 24 h [2]: 1150 ng·h/mL
bioavailability [3]: 9.12%
Tmax [4]: 4.8 min
Activity [5]: Non-Toxic
Activity (MC-38 [6]): Active
inhibition in vivo at 300 mg/kg (MC-38 [7]): 48.9%
inhibition in vivo at 45 mg/kg (B16-F10 [8]): 70.7%
AUC(0-t) at 24 h [9]: 444 ng·h/mL
Cmax [10]: 2820 ng/mL
Activity (MC-38 [11]): Active
Cmax [12]: 150 ng/mL
inhibition in vivo at 5 mg/kg (MC-38 [13]): 19.3%
AUC(0-t) at 24 h [14]: 6280 ng·h/mL
inhibition in vivo at 300 mg/kg (MC-38 [15]): 36.5%
half-life [16]: 1.55 h
Tmax [17]: 4.8 min
Activity (B16-F10 [18]): 0.79 g
Activity [19]: Non-Toxic
Activity [20]: Non-Toxic
inhibition in vivo at 15 mg/kg (B16-F10 [21]): 45.8%
Tmax [22]: 1 h
bioavailability [23]: 7.7%
half-life [24]: 3.43 h
inhibition in vivo at 50 mg/kg (MC-38 [25]): 30.8%
inhibition in vivo at 150 mg/kg (MC-38 [26]): 58.2%
